As a reminder, the % Inhibition is the change of the read-out against control, counted positive when it falls. In general, IC50 refers to the concentration that inhibits the measured activity by half.

For one series, the system named is Onchocerca ochengi. The series can be described thus: WHO-TDR: Onchocerciasis. Format: functional. Further details: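 at 12.5 µM on microfilariae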. In outline:
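Onchocerca ochengi or Onchocerca lienalis, animal pathogens used as surrogates for the human parasite, were screened as whole microfilariae against a 10,000-compound diverse library from Life Chemicals. The reported measures of activity are percent inhibition and IC50.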

The test system of another series is Plasmodium falciparum K1. Briefly: WHO-TDR: Malaria. Format: functional, organism-based, Homo sapiens. To be noted: Erythrocyte. The method in brief:
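This whole-organism screen covered 10,000 drug-likeness-filtered and reactive-group-filtered compounds from Life Chemicals. The target was the Plasmodium falciparum K1 strain in human red blood cells, and the readout was antiplasmodial IC50.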

In the next series the test system is Trypanosoma cruzi. Briefly: WHO-TDR: Chagas disease. Format: functional, organism-based, Homo sapiens. The settings on record: MRC5. In outline:
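Whole-organism screen of a 10,000-compound diverse library from Life Chemicals, filtered for drug-likeness and reactive groups, against intracellular amastigotes of Trypanosoma cruzi Tulahuen CL2 beta-galactosidase strain grown in MRC-5SV2 human lung fibroblast host cells. The assay followed previously published standard procedures, with a reference drug as positive control. Antiparasitic potency is reported as IC50.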

The next series has as its system Leishmania infantum. Briefly: WHO-TDR: Leishmaniasis. The format is functional, organism-based, Mus musculus. To be noted: Macrophage. In outline:
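The screened collection came from Life Chemicals: 10,000 diverse compounds selected after filtering for drug-likeness and reactive groups. Each was tested in a whole-organism assay against Leishmania infantum MHOM/MA(BE)/67 amastigotes inside murine peritoneal macrophages, using previously published standard procedures and a reference drug as positive control. Results are IC50 values for antiparasitic potency.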

The subject of the next series is Brugia malayi. The series can be described thus: WHO-TDR: Lymphatic Filariasis. Format: functional. Further details: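 tested at 10 µM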. The method in brief: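 Percent inhibition and IC50 describe activity against Brugia malayi microfilariae in a whole-organism screen. The screen used previously published standard procedures with reference drugs as positive controls. Compounds came from a diverse Life Chemicals library of 10,000, filtered for drug-likeness and reactive groups.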

For series [1], the system named is Trypanosoma brucei brucei. Briefly: WHO-TDR: Human African Trypanosomiasis (HAT). Format: functional, organism-based. The settings on record: Squib-427. In outline:
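Screening used a 10,000-compound diverse library supplied by Life Chemicals and filtered for drug-likeness and reactive groups. Whole bloodstream-form parasites of Trypanosoma brucei Squib 427 strain were assayed according to previously published standard procedures, with reference drugs as positive controls. The reported measure is IC50, reflecting antiparasitic potency.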

The nature of series [2]: WHO-TDR: Cytotoxicity. The format is toxicity, cell-based. The settings on record: human, MRC5 cells.
A further series relates to Schistosoma mansoni. Briefly: WHO-TDR: Schistosomiasis. Format: functional. Further details: concentration or dose not given beside the values. The method in brief: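 Larval and/or adult Schistosoma mansoni (Puerto Rican strain) were tested whole against 10,000 diverse compounds from Life Chemicals. The procedure was a previously published standard one, using a reference drug as positive control. Results are expressed as percent inhibition and IC50.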

≈ marks a conversion by molar mass, not a printed value.

Consider `O=C(Cc1cccs1)N1CCN(c2nccn2-c2cccc(Cl)c2)CC1`, for which the results for the “% Inhibition” value with Onchocerca ochengi, in the series with Brugia malayi and with Schistosoma mansoni were 50%, 0% and 0%, respectively. The IC50 is 12 µg/mL (≈ 31.1 µM) in the series on Plasmodium falciparum K1; 7.14 µg/mL (≈ 18.5 µM) with Trypanosoma cruzi; 0.411 µg/mL (≈ 1.06 µM) in the series with Leishmania infantum; 4.77 µg/mL (≈ 12.3 µM) in series [1]; over 12.7 µg/mL in series [2].

Regarding `COc1cc(OC)cc(C(=O)N2CCN(c3nccn3-c3cccc(Cl)c3)CC2)c1`, the “% Inhibition” value with Onchocerca ochengi turned out to be 100%; with Brugia malayi, 0%; with Schistosoma mansoni, 0%. Further, the IC50 in the series on Plasmodium falciparum K1 was 6.13 µg/mL (≈ 14.4 µM); with Trypanosoma cruzi, 4.18 µg/mL (≈ 9.78 µM); with Leishmania infantum it was 4.5 µg/mL (≈ 10.5 µM); in series [1] it was 4.5 µg/mL (≈ 10.5 µM); in series [2], over 13.9 µg/mL.

With `CCOC(=O)Cn1/c(=N\C(=O)CCCS(=O)(=O)Cc2ccccc2)sc2cc(F)ccc21`, the “% Inhibition” value is on record as 100% in the series on Onchocerca ochengi, 0% with Brugia malayi and 0% in the series on Schistosoma mansoni. The IC50 (in the series with Plasmodium falciparum K1; with Trypanosoma cruzi; with Leishmania infantum; in series [1]; in series [2]) was over 14.4 µg/mL throughout.

On to `CN(C)C(CNS(=O)(=O)c1ccc2c(c1)CCCC2)c1ccc(F)cc1` (stereo not given), for which the results for the “% Inhibition” value with Onchocerca ochengi, with Brugia malayi and in the series on Schistosoma mansoni were 100%, 0% and 0%, respectively. Moreover, the IC50 with Plasmodium falciparum K1 is over 11.3 µg/mL; with Trypanosoma cruzi, 4.67 µg/mL (≈ 12.4 µM); in the series with Leishmania infantum it was over 11.3 µg/mL; in series [1], 2.99 µg/mL (≈ 7.95 µM); in series [2] it was over 11.3 µg/mL.

Consider `Cc1ccnc(Nc2ccc(NCCNS(=O)(=O)c3ccc(F)cc3)nn2)c1`, for which the entries for the “% Inhibition” value with Onchocerca ochengi, in the series on Brugia malayi and with Schistosoma mansoni were 100%, 50% and 0%, respectively. In addition, the IC50 in the series on Plasmodium falciparum K1 is 12.1 µg/mL (≈ 30 µM); in the series with Trypanosoma cruzi, 4.13 µg/mL (≈ 10.3 µM); with Leishmania infantum, 3.91 µg/mL (≈ 9.71 µM); in series [1], 3.91 µg/mL (≈ 9.71 µM); in series [2] it was over 12.1 µg/mL.

As to `O=C(Cc1csc(SCC(=O)c2ccccc2)n1)NCCC1=CCCCC1`, the “% Inhibition” value worked out at 100% with Onchocerca ochengi, 0% in the series with Brugia malayi and 33.3% with Schistosoma mansoni. Moreover, the IC50 was over 12 µg/mL with Plasmodium falciparum K1; 3.65 µg/mL (≈ 9.11 µM) in the series with Trypanosoma cruzi; over 12 µg/mL with Leishmania infantum; 5.07 µg/mL (≈ 12.6 µM) in series [1]; over 12 µg/mL in series [2].

For the molecule `COc1cccc(-c2cc(CC(=O)NCc3c(F)cccc3F)no2)c1`, the “% Inhibition” value in the series with Onchocerca ochengi is recorded as 100%; in the series on Brugia malayi, 0%; in the series with Schistosoma mansoni, 0%. Further, the IC50 in the series on Plasmodium falciparum K1 is over 10.8 µg/mL; with Trypanosoma cruzi, over 10.8 µg/mL; with Leishmania infantum, 3.48 µg/mL (≈ 9.71 µM); in series [1] it was over 10.8 µg/mL; in series [2], over 10.8 µg/mL.

In the case of `CCn1ccnc1N1CCN(CC(=O)NCc2ccc(C)cc2)CC1`, the “% Inhibition” value in the series on Onchocerca ochengi, with Brugia malayi and in the series with Schistosoma mansoni was 0% throughout. In addition, the IC50 in the series with Plasmodium falciparum K1 is over 12.4 µg/mL; in the series with Trypanosoma cruzi, over 12.4 µg/mL; in the series with Leishmania infantum, 0.402 µg/mL (≈ 1.18 µM); in series [1] it was over 12.4 µg/mL; in series [2], over 12.4 µg/mL.

Take `CC(C)CC(=O)NCCOc1ccc2nnc(-c3ccccc3)n2n1`: the “% Inhibition” value is listed as 0% with Onchocerca ochengi, 33.33% in the series on Brugia malayi and 16.7% with Schistosoma mansoni. Besides, the IC50 was over 10.2 µg/mL in the series with Plasmodium falciparum K1; over 10.2 µg/mL in the series on Trypanosoma cruzi; 0.33 µg/mL (≈ 0.972 µM) in the series on Leishmania infantum; over 10.2 µg/mL in series [1]; over 10.2 µg/mL in series [2].

For the molecule `O=c1ccc(-c2ccc(F)cc2)nn1CCCNS(=O)(=O)/C=C/c1ccccc1`, the “% Inhibition” value in the series on Onchocerca ochengi is reported as 100%; with Brugia malayi, 0%; with Schistosoma mansoni it was 0%. Besides, the IC50 with Plasmodium falciparum K1 was 6.97 µg/mL (≈ 16.9 µM); in the series with Trypanosoma cruzi, over 12.4 µg/mL; in the series on Leishmania infantum, over 12.4 µg/mL; in series [1] it was 5.43 µg/mL (≈ 13.1 µM); in series [2], 6.58 µg/mL (≈ 15.9 µM).

Source of the values: ChEMBL document CHEMBL2093137, “WHO-TDR NTD Screening”.
